Laboratory results published in ChEMBL document CHEMBL1132153, “Antitumor agents. 196. Substituted 2-thienyl-1,8-naphthyridin-4-ones: their synthesis, cytotoxicity, and inhibition of tubulin polymerization” (J Med Chem, 1999).

What was measured:
SW-620 = test: In vitro growth inhibition of SW-620 colon cancer cell line.; assay type: functional; conditions: Homo sapiens
HL-60 [1] = test: In vitro growth inhibition of HL-60 (TB) leukemia cell line.; assay type: functional; conditions: Homo sapiens
In short: (§1)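 Human leukemia HL-60(TB) cells exposed to compound in vitro. The read-out is log GI50 in molar units, defined as the log concentration that reduced cell growth to 50% of the level in untreated controls.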

Tubulin [2] = molecular target: T1, Tubulin (Bos taurus, UniProt Q6B856+Q862L2+Q862F3); test: Inhibition of tubulin polymerization (ITP); assay type: functional
In short: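 Polymerization of electrophoretically homogeneous bovine brain tubulin at 12 µM, run with a range of inhibitor concentrations. IC50 is the concentration inhibiting polymerization by 50%, reported ± SD.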

PC-3 = test: In vitro growth inhibition of PC-3 prostate cancer cell line.; assay type: functional; conditions: Homo sapiens
MDA-N = test: In vitro growth inhibition of MDA-N breast cancer cell line.; assay type: functional; conditions: Homo sapiens
OVCAR-3 = test: In vitro growth inhibition of OVCAR-3 ovarian cancer cell line.; assay type: functional; conditions: Homo sapiens
SK-MEL-5 = test: In vitro growth inhibition of SK-MEL-5 melanoma cell line.; assay type: functional; conditions: Homo sapiens
MDA-MB-435 = test: In vitro growth inhibition of MDA-MB-435 breast cancer cell line.; assay type: functional; conditions: Homo sapiens
RXF 393 = test: In vitro growth inhibition of RXF-393 renal cancer cell line.; assay type: functional; conditions: Homo sapiens
NCI-H23 = test: In vitro growth inhibition of NCI-H23 non small cell lung cancer cell line.; assay type: functional; conditions: Homo sapiens
U-251 = test: In vitro growth inhibition of U251 CNS cancer cell line.; assay type: functional; conditions: Homo sapiens
MCF7 = test: In vitro cytotoxicity against MCF-7 human breast cancer cells; assay type: functional; conditions: read-out: ED50 (the source's name)
In short: (§2)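 Panel of human tumor lines: KB nasopharyngeal epidermoid, A-549 lung, HCT-8 ileocecal, CAKI-1 renal, MCF-7 breast, SKMEL-2 melanoma. Growth measured by SRB assay and compared with untreated cells.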

KB [3] = test: In vitro cytotoxicity against KB human epidermoid carcinoma of the nasopharynx; assay type: functional; conditions: read-out: ED50 (the source's name); in short: as §2
HCT-8 = test: In vitro cytotoxicity against HCT-8 human ileocecal cancer cells; assay type: functional; conditions: read-out: ED50 (the source's name); in short: as §2
Tubulin (Bos taurus) [4] = molecular target: T2, Tubulin (Bos taurus) (UniProt Q6B856+Q862L2+Q862F3); test: Concentration inhibiting [3H]-colchicine binding to tubulin; assay type: protein assay; conditions: concentration not given here
In short: (§3)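 Inhibition of [³H]colchicine binding to electrophoretically homogeneous bovine brain tubulin (1 µM). [³H]colchicine and inhibitor each at 5 µM. Result given as % inhibition.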

SK-MEL-2 [5] = test: In vitro cytotoxicity against SKMEL-2 human melanoma cancer cells; assay type: functional; conditions: read-out: ED50 (the source's name); in short: as §2
A549 = test: In vitro cytotoxicity against A-549 human lung cancer cells; assay type: functional; conditions: read-out: ED50 (the source's name); in short: as §2
CAKI-1 = test: In vitro cytotoxicity against CAKI-1 human renal cancer cells; assay type: functional; conditions: read-out: ED50 (the source's name); in short: as §2
Tubulin [6] = molecular target: T1, Tubulin; test: Concentration inhibiting tubulin polymerization (ITP); assay type: functional
Tubulin (Bos taurus) [7] = molecular target: T2, Tubulin (Bos taurus); test: Concentration inhibiting [3H]colchicine binding to tubulin, at a concentration of 5 uM; assay type: protein assay; in short: as §3
SK-MEL-2 [8] = test: In vitro cytotoxicity against SKMEL-2 human melanoma cancer; assay type: functional; conditions: read-out: ED50 (the source's name); in short: as §2
KB [9] = test: In vitro cytotoxicity against KB-Vin cancer cell line.; assay type: functional; conditions: Homo sapiens, read-out: ED50 (the source's name)
KB [10] = test: In vitro cytotoxicity against KB-Vin cancer cell line; assay type: functional; conditions: Homo sapiens, read-out: ED50 (the source's name)
HL-60 [11] = test: In vitro growth inhibition of HL-60 (TB) leukemia cell line; assay type: functional; conditions: Homo sapiens; in short: as §1

| SMILES | GI50 (SW-620) | GI50 (HL-60 [1]) | IC50 (Tubulin [2]) | GI50 (PC-3) | GI50 (MDA-N) | GI50 (OVCAR-3) | GI50 (SK-MEL-5) | GI50 (MDA-MB-435) | GI50 (RXF 393) | GI50 (NCI-H23) | GI50 (U-251) | EC50 (MCF7) | EC50 (KB [3]) | EC50 (HCT-8) | EC50 (A549) | EC50 (CAKI-1) | also measured |
| --- | --- | --- | --- | --- | --- | --- | --- | --- | --- | --- | --- | --- | --- | --- | --- | --- | --- |
| Cc1ccc2c(O)cc(-c3sc4ccccc4c3C)nc2n1 | 20000 nM | 18600 nM | 13000 nM | 33100 nM | 17000 nM | 19500 nM | 14800 nM | 4790 nM | 17000 nM | 19500 nM | 38900 nM | – | – | – | – | – | – |
| Cc1ccc2c(O)cc(-c3sccc3C)nc2n1 | 145 nM | 174 nM | 2800 nM | 245 nM | 77.6 nM | 661 nM | 178 nM | 107 nM | 631 nM | 145 nM | 468 nM | – | – | – | – | – | – |
| Cc1cnc2nc(-c3csc4ccccc34)cc(O)c2c1 | – | – | – | – | – | – | – | – | – | – | – | 125 nM | 27 nM | 57 nM | 56 nM | 134 nM | inhibition (Tubulin (Bos taurus) [4]): 26%; EC50 (SK-MEL-2 [5]): 135 nM; IC50 (Tubulin [6]): 910 nM |
| Cc1ccc2c(O)cc(-c3ccc(C)s3)nc2n1 | 47.9 nM | 77.6 nM | 1700 nM | 204 nM | 22.9 nM | 257 nM | 204 nM | 23.4 nM | 195 nM | 138 nM | 324 nM | – | – | – | – | – | – |
| Cc1ccc2c(O)cc(-c3cc4ccccc4s3)nc2n1 | > 100000 nM | > 100000 nM | > 40000 nM | > 100000 nM | > 100000 nM | > 100000 nM | > 100000 nM | > 100000 nM | 51300 nM | > 100000 nM | > 100000 nM | – | – | – | – | – | – |
| Cc1ccc2c(O)cc(-c3csc4ccccc34)nc2n1 | < 10 nM | < 10 nM | – | – | < 10 nM | < 10 nM | < 10 nM | < 10 nM | < 10 nM | 21.9 nM | – | – | – | – | – | – | inhibition (Tubulin (Bos taurus) [7]): 65%; IC50 (Tubulin [6]): 370 nM |
| Cc1cnc2nc(-c3ccc(C)s3)cc(O)c2c1 | – | – | 2700 nM | – | – | – | – | – | – | – | – | 1100 nM | 1100 nM | 900 nM | 1300 nM | 1250 nM | EC50 (SK-MEL-2 [8]): > 2500 nM; EC50 (KB [9]): 1100 nM |
| Cc1ccc2c(O)cc(-c3ccc(Cl)s3)nc2n1 | – | 204 nM | 1700 nM | 1580 nM | 186 nM | 2040 nM | 380 nM | 380 nM | 2040 nM | 1000 nM | 1200 nM | – | – | – | – | – | – |
| Cc1ccnc2nc(-c3csc4ccccc34)cc(O)c12 | – | – | – | – | – | – | – | – | – | – | – | 250 nM | 40 nM | – | 200 nM | > 250 nM | inhibition (Tubulin (Bos taurus) [4]): 22%; IC50 (Tubulin [6]): 1200 nM |
| Cc1ccc2c(O)cc(-c3cccs3)nc2n1 | 2950 nM | 2690 nM | 6000 nM | 9330 nM | 1860 nM | 30900 nM | 6030 nM | 2000 nM | 11200 nM | 4370 nM | 17000 nM | > 1600 nM | 6300 nM | – | > 6300 nM | – | EC50 (KB [10]): 9500 nM |
| Cc1ccc2c(O)cc(-c3ccco3)nc2n1 | – | – | 14000 nM | – | – | – | – | – | – | – | – | > 20000 nM | > 10000 nM | > 10000 nM | > 10000 nM | > 10000 nM | EC50 (SK-MEL-2 [5]): > 10000 nM |
| Cc1ccc2c(O)cc(-c3sc(-c4ccccc4)cc3C)nc2n1 | 10000 nM | 5500 nM | 14000 nM | – | 3890 nM | 21400 nM | 3390 nM | 3550 nM | 36300 nM | 6030 nM | – | – | – | – | – | – | – |
| Cc1ccc2c(O)cc(-c3cc(C)sc3C)nc2n1 | 1410 nM | 1550 nM | 4800 nM | 2240 nM | 631 nM | 2820 nM | 661 nM | 372 nM | 1910 nM | 1230 nM | 3470 nM | – | – | – | – | – | – |
| Cc1ccc2c(O)cc(-c3ccc(Br)s3)nc2n1 | – | – | – | – | – | – | – | – | – | – | – | > 800 nM | 800 nM | > 800 nM | > 3100 nM | – | EC50 (SK-MEL-2 [5]): > 10000 nM; inhibition (Tubulin (Bos taurus) [7]): 19%; EC50 (KB [9]): 500 nM; IC50 (Tubulin [6]): 1500 nM |
| Cc1cnc2nc(-c3sccc3C)cc(O)c2c1 | 4170 nM | – | 3800 nM | 5370 nM | 676 nM | 3800 nM | 2040 nM | 324 nM | 4470 nM | – | 9120 nM | 1100 nM | 1300 nM | 1000 nM | 2500 nM | > 5000 nM | EC50 (KB [9]): 1900 nM |
| Cc1ccc2c(O)cc(-c3cccnc3)nc2n1 | – | – | 7700 nM | – | – | – | – | – | – | – | – | 1200 nM | 3000 nM | 2100 nM | 4600 nM | 5000 nM | EC50 (SK-MEL-2 [8]): > 10000 nM; EC50 (KB [10]): 2500 nM |
| Cc1ccc2c(O)cc(-c3ccsc3)nc2n1 | 1000 nM | – | 7000 nM | 3090 nM | 363 nM | 5130 nM | 2570 nM | 490 nM | 3240 nM | 1860 nM | 3890 nM | > 3100 nM | 6300 nM | > 3100 nM | > 6300 nM | – | GI50 (HL-60 [11]): 2190 nM |
| Cc1cc(C)c2c(O)cc(-c3csc4ccccc34)nc2n1 | – | – | – | – | – | – | – | – | – | – | – | 500 nM | 120 nM | – | 300 nM | > 500 nM | inhibition (Tubulin (Bos taurus) [4]): 26%; IC50 (Tubulin [6]): 780 nM |
